Reference: ChEMBL document CHEMBL4665883, “Development of DHQ-based chemical biology probe to profile cellular targets for HBV” (Bioorg Med Chem Lett, 2020)
Where a name gives a salt, the structure may show the parent alone. Calls of active or inactive are those of the source. No cut-off for these calls is given here.

Tests used:
[1] = Cytotoxicity against human HepG2.2.15 cells assessed as reduction in cell viability; assay type: cell-based, HepG2 2.2.15
[2] = test system: Hepatitis B virus; experiment: Antiviral activity against Hepatitis B virus infected in human HepG2.2.15 cells assessed as reduction in HBV DNA level in cell supernatants incubated for 5 days by real time PCR analysis; assay type: functional, organism-based; details: HepG2.2.15, 120 h
[3] = test system: Hepatitis B virus; experiment: Antiviral activity against Hepatitis B virus infected in human HepG2.2.15 cells assessed as reduction in HBsAg level in cell supernatants incubated for 5 days by AlphaLisa assay; assay type: functional, organism-based; details: HepG2.2.15, 120 h
[4] = target: T1, Aldehyde dehydrogenase X, mitochondrial (Homo sapiens) (UniProt P30837); experiment: Binding affinity to ALDH X in human HePAD38 cells infected with HBV assessed as protein labelling at 20 uM after 1 hr by photoaffinity labelling in-situ fluorescence gel-based LC-MS/MS analysis; assay type: cell-based
T1 sequence (whole entry): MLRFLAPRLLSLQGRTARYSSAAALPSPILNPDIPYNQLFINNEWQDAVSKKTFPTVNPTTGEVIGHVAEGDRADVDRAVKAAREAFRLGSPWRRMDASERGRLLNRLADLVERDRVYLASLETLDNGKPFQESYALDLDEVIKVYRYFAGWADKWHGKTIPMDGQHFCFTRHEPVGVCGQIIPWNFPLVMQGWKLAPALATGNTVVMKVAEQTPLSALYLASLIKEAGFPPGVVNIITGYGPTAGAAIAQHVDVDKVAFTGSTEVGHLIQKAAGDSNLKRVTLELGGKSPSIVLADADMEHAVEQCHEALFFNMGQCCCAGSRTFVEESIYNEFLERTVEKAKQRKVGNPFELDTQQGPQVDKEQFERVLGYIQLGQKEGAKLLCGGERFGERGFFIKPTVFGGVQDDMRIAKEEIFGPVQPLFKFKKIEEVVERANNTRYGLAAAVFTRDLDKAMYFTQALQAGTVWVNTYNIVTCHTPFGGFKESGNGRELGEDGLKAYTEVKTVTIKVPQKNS
Procedure, shortened: (§1)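 Live HepAD38 cells incubated 1 h with photoaffinity probe at 20 μM final, then UV-irradiated. Cells were harvested and homogenized in HEPES lysis buffer. Lysates underwent copper-catalysed click conjugation to biotin-Diazo-azide, then large-scale affinity enrichment, with bound proteins identified by LC–MS/MS.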

[5] = target: 60 kDa heat shock protein, mitochondrial (Homo sapiens) (UniProt P10809); experiment: Binding affinity to 60 kDa HSP60 in human HePAD38 cells infected with HBV assessed as protein labelling at 20 uM after 1 hr by photoaffinity labelling in-situ fluorescence gel-based LC-MS/MS analysis; assay type: cell-based; procedure, shortened: as §1
[6] = target: T2, Aldehyde dehydrogenase 1A1 (Homo sapiens) (UniProt P00352); experiment: Binding affinity to RALDH1 in human HePAD38 cells infected with HBV assessed as protein labelling at 20 uM after 1 hr by photoaffinity labelling in-situ fluorescence gel-based LC-MS/MS analysis; assay type: cell-based; procedure, shortened: as §1
T2 sequence (whole entry): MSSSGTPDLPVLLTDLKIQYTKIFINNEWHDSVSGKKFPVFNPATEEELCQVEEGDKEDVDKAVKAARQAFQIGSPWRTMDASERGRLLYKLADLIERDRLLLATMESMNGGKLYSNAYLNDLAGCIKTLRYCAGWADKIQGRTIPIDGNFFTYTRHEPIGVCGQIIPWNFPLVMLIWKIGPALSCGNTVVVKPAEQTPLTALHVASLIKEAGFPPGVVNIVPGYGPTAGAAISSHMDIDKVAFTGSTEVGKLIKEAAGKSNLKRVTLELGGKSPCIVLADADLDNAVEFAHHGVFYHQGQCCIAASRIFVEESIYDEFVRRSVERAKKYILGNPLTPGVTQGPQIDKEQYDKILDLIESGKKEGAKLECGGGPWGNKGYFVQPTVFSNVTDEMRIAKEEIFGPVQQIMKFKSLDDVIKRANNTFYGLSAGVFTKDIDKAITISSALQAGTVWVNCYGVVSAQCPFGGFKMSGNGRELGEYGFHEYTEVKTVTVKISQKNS

[7] = target: T3, Isocitrate dehydrogenase [NADP], mitochondrial (Homo sapiens) (UniProt P48735); experiment: Binding affinity to IDH in human HePAD38 cells infected with HBV assessed as protein labelling at 20 uM after 1 hr by photoaffinity labelling in-situ fluorescence gel-based LC-MS/MS analysis; assay type: cell-based; procedure, shortened: as §1
T3 sequence (whole entry): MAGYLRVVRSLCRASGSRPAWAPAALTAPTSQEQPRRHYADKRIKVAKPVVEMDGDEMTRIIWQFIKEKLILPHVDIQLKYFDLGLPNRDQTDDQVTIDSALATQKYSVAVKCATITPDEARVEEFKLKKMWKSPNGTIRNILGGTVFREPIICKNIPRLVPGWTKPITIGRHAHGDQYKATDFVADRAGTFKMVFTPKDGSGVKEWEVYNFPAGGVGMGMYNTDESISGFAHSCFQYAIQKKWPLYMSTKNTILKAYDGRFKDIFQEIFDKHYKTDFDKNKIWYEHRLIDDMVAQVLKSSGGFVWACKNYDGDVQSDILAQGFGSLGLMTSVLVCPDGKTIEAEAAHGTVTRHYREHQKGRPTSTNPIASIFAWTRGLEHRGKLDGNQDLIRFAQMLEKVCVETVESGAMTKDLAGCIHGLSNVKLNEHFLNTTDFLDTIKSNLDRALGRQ

[8] = target: T4, Heme oxygenase 2 (Homo sapiens) (UniProt P30519); experiment: Binding affinity to HMOX2 in human HePAD38 cells infected with HBV assessed as protein labelling at 20 uM after 1 hr by photoaffinity labelling in-situ fluorescence gel-based LC-MS/MS analysis; assay type: cell-based; procedure, shortened: as §1
T4 sequence (whole entry): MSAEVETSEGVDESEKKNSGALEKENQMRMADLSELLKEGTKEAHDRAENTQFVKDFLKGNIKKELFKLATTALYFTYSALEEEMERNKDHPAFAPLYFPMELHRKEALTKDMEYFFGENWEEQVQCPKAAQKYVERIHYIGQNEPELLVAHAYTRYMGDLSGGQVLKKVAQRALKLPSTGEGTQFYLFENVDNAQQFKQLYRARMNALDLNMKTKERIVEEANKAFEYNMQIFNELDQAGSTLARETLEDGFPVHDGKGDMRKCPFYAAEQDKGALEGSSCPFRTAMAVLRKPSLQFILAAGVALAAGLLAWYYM

[9] = target: Poly(rC)-binding protein 1 (Homo sapiens) (UniProt Q15365); experiment: Binding affinity to PCBP1 in human HePAD38 cells infected with HBV assessed as protein labelling at 20 uM after 1 hr by photoaffinity labelling in-situ fluorescence gel-based LC-MS/MS analysis; assay type: cell-based; procedure, shortened: as §1
[10] = target: Terminal nucleotidyltransferase 4B (Homo sapiens) (UniProt Q8NDF8); experiment: Binding affinity to PAPD5 in human HePAD38 cells infected with HBV assessed as protein labelling at 20 uM after 1 hr by photoaffinity labelling in-situ fluorescence gel-based LC-MS/MS analysis; assay type: cell-based; procedure, shortened: as §1
[11] = target: Terminal nucleotidyltransferase 4A (Homo sapiens) (UniProt Q5XG87); experiment: Binding affinity to PAPD7 in human HePAD38 cells infected with HBV assessed as protein labelling at 20 uM after 1 hr by photoaffinity labelling in-situ fluorescence gel-based LC-MS/MS analysis; assay type: cell-based; procedure, shortened: as §1
Terminal nucleotidyltransferase 4A (Homo sapiens), sequence (Q5XG87 whole entry): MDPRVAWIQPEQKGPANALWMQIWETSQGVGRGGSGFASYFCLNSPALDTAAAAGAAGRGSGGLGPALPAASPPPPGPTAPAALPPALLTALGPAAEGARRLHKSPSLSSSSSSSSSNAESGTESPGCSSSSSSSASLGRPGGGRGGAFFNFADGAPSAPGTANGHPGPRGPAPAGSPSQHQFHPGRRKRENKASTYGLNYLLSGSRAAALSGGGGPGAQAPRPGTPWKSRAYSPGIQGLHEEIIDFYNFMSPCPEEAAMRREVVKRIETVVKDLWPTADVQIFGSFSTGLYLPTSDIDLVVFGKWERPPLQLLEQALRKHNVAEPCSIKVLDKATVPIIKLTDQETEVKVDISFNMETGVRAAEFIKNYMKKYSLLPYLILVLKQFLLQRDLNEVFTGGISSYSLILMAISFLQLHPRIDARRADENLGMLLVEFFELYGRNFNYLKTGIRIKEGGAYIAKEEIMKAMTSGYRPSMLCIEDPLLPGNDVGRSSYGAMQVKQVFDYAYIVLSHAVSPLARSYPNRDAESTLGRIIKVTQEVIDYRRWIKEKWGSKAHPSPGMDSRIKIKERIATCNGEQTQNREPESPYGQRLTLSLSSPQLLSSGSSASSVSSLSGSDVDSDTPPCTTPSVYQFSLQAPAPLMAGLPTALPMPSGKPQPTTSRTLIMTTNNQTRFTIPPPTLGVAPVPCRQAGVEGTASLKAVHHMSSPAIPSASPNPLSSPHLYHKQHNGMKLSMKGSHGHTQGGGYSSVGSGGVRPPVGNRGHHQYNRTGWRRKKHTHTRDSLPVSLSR

60 kDa heat shock protein, mitochondrial (Homo sapiens), sequence (P10809 whole entry): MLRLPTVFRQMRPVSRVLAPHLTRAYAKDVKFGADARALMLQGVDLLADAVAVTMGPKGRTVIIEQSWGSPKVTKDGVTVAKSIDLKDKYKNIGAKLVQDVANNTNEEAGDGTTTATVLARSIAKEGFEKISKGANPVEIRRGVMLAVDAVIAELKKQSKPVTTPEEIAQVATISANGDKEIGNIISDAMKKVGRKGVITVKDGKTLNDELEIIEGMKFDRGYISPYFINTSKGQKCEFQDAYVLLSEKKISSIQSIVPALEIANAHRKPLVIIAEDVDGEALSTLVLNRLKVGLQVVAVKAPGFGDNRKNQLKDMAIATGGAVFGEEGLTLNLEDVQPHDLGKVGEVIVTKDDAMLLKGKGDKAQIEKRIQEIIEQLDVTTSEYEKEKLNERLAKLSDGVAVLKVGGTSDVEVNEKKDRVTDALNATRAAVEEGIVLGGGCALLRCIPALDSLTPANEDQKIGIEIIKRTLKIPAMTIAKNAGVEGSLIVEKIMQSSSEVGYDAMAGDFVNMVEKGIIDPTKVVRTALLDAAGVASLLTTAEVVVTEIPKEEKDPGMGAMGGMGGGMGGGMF
Terminal nucleotidyltransferase 4B (Homo sapiens), sequence (Q8NDF8 whole entry): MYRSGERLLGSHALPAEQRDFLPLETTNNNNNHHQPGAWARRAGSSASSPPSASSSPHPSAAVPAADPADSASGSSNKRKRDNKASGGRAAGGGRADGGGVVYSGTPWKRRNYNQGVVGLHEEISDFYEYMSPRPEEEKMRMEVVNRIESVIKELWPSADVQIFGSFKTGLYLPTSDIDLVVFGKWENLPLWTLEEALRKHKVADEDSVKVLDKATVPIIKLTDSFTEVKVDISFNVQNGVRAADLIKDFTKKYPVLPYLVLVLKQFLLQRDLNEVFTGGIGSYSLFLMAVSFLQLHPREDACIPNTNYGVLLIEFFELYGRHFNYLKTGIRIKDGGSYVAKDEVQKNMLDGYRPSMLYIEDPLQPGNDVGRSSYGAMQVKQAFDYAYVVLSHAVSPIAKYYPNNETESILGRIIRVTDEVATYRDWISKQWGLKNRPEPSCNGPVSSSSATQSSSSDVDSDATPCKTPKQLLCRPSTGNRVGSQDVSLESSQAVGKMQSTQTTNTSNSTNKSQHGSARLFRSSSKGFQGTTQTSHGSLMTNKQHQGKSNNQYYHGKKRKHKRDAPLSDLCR
Poly(rC)-binding protein 1 (Homo sapiens), sequence (Q15365 whole entry): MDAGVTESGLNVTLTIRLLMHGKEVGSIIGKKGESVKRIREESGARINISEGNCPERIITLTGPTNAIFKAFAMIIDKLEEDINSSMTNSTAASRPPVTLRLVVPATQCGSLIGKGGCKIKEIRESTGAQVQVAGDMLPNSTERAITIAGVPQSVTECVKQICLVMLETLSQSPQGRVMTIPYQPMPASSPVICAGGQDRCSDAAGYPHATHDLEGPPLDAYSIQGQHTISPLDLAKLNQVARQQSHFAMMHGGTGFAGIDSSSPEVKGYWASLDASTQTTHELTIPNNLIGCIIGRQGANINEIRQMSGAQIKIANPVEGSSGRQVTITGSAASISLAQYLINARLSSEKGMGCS

Structure (SMILES)	EC50 [2] [nM]	EC50 [3] [nM]	further results
C#CCCC1(CCOc2cc3c(cc2C(=O)OC)-c2cc(=O)c(C(=O)O)cn2[C@H](C(C)C)C3)N=N1	3.2	5.6	CC50 [1]: > 150000 nM; Activity [4]: Active; Activity [5]: Active; Activity [6]: Active; Activity [7]: Active; Activity [8]: Active; Activity [9]: Active; Activity [10]: inactive; Activity [11]: inactive
COC(=O)c1cc2c(cc1N1CCCC1)CC(C(C)C)n1cc(C(=O)O)c(=O)cc1-2 (stereo not drawn)	3	5.7	–
C#CCCC1(CCOc2cc3c(cc2C(=O)OC)-c2cc(=O)c(C(=O)O)cn2[C@@H](C(C)C)C3)N=N1	82.2	305	CC50 [1]: > 150000 nM
COCCCOc1cc2c(cc1OCCOc1ccccc1)-c1cc(=O)c(C(=O)O)cn1C(C(C)C)C2 (stereo not drawn)	32.5	154	–
CC(C)OC(=O)OCOP(=O)(CO[C@H](C)Cn1cnc2c(N)ncnc21)OCOC(=O)OC(C)C [TENOFOVIR DISOPROXIL FUMARATE]	13.8	> 1000	–
COCCCOc1cc2c(cc1OC)-c1cc(=O)c(-c3csc(N)n3)cn1C(C(C)C)C2 (stereo not drawn)	816	367	–
COCCCOc1cc2c(cc1C(=O)OC)-c1cc(=O)c(C(=O)O)cn1C(C(C)C)C2 (stereo not drawn)	6.1	2.25	–
COC(=O)c1cc2c(cc1O)CC(C(C)C)n1cc(C(=O)O)c(=O)cc1-2 (stereo not drawn)	89.5	412	–
COCCCOc1cc2c(cc1OC)-c1cc(=O)c(C(=O)O)cn1C(C(C)C)C2 (racemic)	3	1.3	–
